Key:
cathepsin K = target: T1, cathepsin K (Rattus norvegicus, UniProt O35186); test: MicroPET imaging of bone uptake and blocking in rat; conditions: for radioactivity in actively growing bone regions relative to non-target regions such as muscle: normal rat, microPET, 0-60 min, i.v.
T1 sequence (O35186 115-329): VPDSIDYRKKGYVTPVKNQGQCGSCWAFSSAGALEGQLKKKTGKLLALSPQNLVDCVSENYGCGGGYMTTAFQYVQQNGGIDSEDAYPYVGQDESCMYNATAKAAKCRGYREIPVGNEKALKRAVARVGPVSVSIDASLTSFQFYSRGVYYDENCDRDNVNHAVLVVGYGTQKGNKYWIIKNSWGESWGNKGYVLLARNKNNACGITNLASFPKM

[1] = Rat whole body biodistribution of radioactivity after intravenous injection; assay type: in vivo; conditions: female CD rats, i.v., N = 3; for Tissue biodistribution, Bone, avg: femur in its entirety
Outline: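 Female CD rats (N = 6) under light isoflurane got carbon-11 labeled test compound (1.85-4.44 MBq in 5% ethanol/saline) by tail vein. At 5 and 40 min, groups of 3 were anesthetized and killed by decapitation, and tissues were removed. Samples were weighed and counted for carbon-11, and uptake was expressed as % injected dose/g.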

In the case of `CC(C)(C)CNc1nc(C#N)ncc1C(=O)NCCc1ccc(O[11CH3])cc1` [[^11C]2, 2-cyano-N-(4-[^11C]methoxyphenethyl)-4-(neopentylamino)pyrimidine-5-carboxamide], the “radioactivity in actively growing bone regions relative to non-target regions such as muscle” value (cathepsin K) is reported as 2 to 3 times and the “bone uptake of radioactivity after blocking dose of unlabeled ligand” value (cathepsin K; rat microPET, 2 mg/kg unlabeled 2 ten minutes prior to the radioligand) is reported as “reduction of bone uptake of radioactivity to essentially levels equivalent to background in non-target tissues”.
For `[11CH3]Oc1ccc(CCNC(=O)c2cnc(C#N)nc2NC2CCCCC2)cc1` [[^11C]1, 2-cyano-4-(cyclohexylamino)-N-(4-[^11C]methoxyphenethyl)-pyrimidine-5-carboxamide], the “radioactivity in actively growing bone regions relative to non-target regions such as muscle” value (cathepsin K) was 2 to 3 times, the “Tissue biodistribution, Adrenal, avg” value ([1]; 5 min) was 3.57 % injected dose/g and the “Tissue biodistribution, Blood, avg” value ([1]; 5 min) was 0.24 % injected dose/g. For the same compound, the “Tissue biodistribution, Brain, avg” value ([1]; 5 min) was 0.43 % injected dose/g, the “Tissue biodistribution, Heart, avg” value ([1]; 5 min) was 1.23 % injected dose/g and the “Tissue biodistribution, Kidney, avg” value ([1]; 5 min) was 2.03 % injected dose/g. For the same compound, the “Tissue biodistribution, Liver, avg” value ([1]; 5 min) was 3.02 % injected dose/g, the “Tissue biodistribution, Lung, avg” value ([1]; 5 min) was 0.68 % injected dose/g and the “Tissue biodistribution, Muscle, avg” value ([1]; 5 min) was 0.11 % injected dose/g. The “Tissue biodistribution, Pancreas, avg” value ([1]; 5 min) was 1.68 % injected dose/g, the “Tissue biodistribution, Spleen, avg” value ([1]; 5 min) was 1.03 % injected dose/g and the “Tissue biodistribution, Bone, avg” value ([1]; 5 min) was 0.26 % injected dose/g. The “Tissue biodistribution, Adrenal, avg” value ([1]; 40 min) was 0.51 % injected dose/g, the “Tissue biodistribution, Blood, avg” value ([1]; 40 min) was 0.11 % injected dose/g and the “Tissue biodistribution, Brain, avg” value ([1]; 40 min) was 0.11 % injected dose/g. The “Tissue biodistribution, Heart, avg” value ([1]; 40 min) was 0.19 % injected dose/g, the “Tissue biodistribution, Kidney, avg” value ([1]; 40 min) was 0.41 % injected dose/g and the “Tissue biodistribution, Liver, avg” value ([1]; 40 min) was 0.68 % injected dose/g. The “Tissue biodistribution, Lung, avg” value ([1]; 40 min) was 0.16 % injected dose/g, the “Tissue biodistribution, Muscle, avg” value ([1]; 40 min) was 0.11 % injected dose/g and the “Tissue biodistribution, Pancreas, avg” value ([1]; 40 min) was 0.56 % injected dose/g. For the same compound, the “Tissue biodistribution, Spleen, avg” value ([1]; 40 min) was 0.22 % injected dose/g and the “Tissue biodistribution, Bone, avg” value ([1]; 40 min) was 0.14 % injected dose/g.
